Active and inactive are the calls of the source. The rule behind the calls is not given here.
Assays:
HL-60 [1] = test: Induction of cell cycle arrest in human HL60 cells assessed as accumulation at S phase at 3 uM after 24 hrs by propidium iodide staining based flow cytometry (reference value: 17.9 +/- 0.6%); type: functional
HL-60 [2] = test: Induction of cell cycle arrest in human HL60 cells assessed as accumulation at G2/M phase at 3 uM after 48 hrs by propidium iodide staining based flow cytometry (reference value: 17.9 +/- 0.7%); type: functional
HL-60 [3] = test: Induction of cell cycle arrest in human HL60 cells assessed as accumulation at G1 phase at 1 uM after 48 hrs by propidium iodide staining based flow cytometry (reference value: 60.4 +/- 0.4%); type: functional
U-937 [4] = test: Induction of cell cycle arrest in human U937 cells assessed as accumulation at G2/M phase at 1 uM after 24 hrs by propidium iodide staining based flow cytometry (reference value: 22.8 +/- 1.6%); type: functional
U-937 [5] = test: Induction of cell cycle arrest in human U937 cells assessed as accumulation at G1 phase at 3 uM after 12 hrs by propidium iodide staining based flow cytometry (reference value: 45.8 +/- 0.8%); type: functional
U-937 [6] = test: Induction of cell cycle arrest in human U937 cells assessed as accumulation at G1 phase at 10 uM after 48 hrs by propidium iodide staining based flow cytometry (reference value: 51.9 +/- 0.9%); type: functional
U-937 [7] = test: Induction of cell cycle arrest in human U937 cells assessed as accumulation at G2/M phase at 1 uM after 12 hrs by propidium iodide staining based flow cytometry (reference value: 24.2 +/- 1.2%); type: functional
Raji = test: Cytotoxicity against human Raji cells after 72 hrs by MTT assay; type: functional, cell-based
Procedure, shortened: (§1)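 MTT colorimetric assay with 72 h continuous exposure. IC50 was fitted per experiment by non-linear regression. Values are means with SE from at least three independent experiments, each run in triplicate.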

MOLT-3 [8] = test: Induction Bax cleavage in human MOLT3 cells at 3 uM by Western blotting method; type: functional, cell-based
Procedure, shortened: (§2)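 Cells were exposed to a range of compound concentrations and harvested at 24 h. Lysates were immunoblotted for caspase proforms and cleaved forms, and for Bcl-2 family proteins.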

U-937 [9] = test: Induction of cell cycle arrest in human U937 cells assessed as accumulation at G2/M phase at 10 uM after 24 hrs by propidium iodide staining based flow cytometry (reference value: 22.8 +/- 1.6%); type: functional
HL-60 [10] = test: Increase in DR5 expression in human HL60 cells at 10 30 uM after 24 hrs by immunoblotting method; type: functional, cell-based
Procedure, shortened: (§3)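 HL-60 and U937 cells were treated with increasing concentrations for 24 h. Lysates were immunoblotted for TRAIL, DR4 and DR5.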

U-937 [11] = test: Induction of cell cycle arrest in human U937 cells assessed as accumulation at S phase at 1 uM after 48 hrs by propidium iodide staining based flow cytometry (reference value: 18.9 +/- 0.2%); type: functional
HL-60 [12] = test: Induction of apoptosis in human HL60 cells assessed as nuclear chromatin condensation at 30 uM after 24 hrs by Hoechst 33258 staining based fluorescence microscopy; type: functional, cell-based
Procedure, shortened: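 HL-60 cells were treated at 30 µM for 24 h, stained with Hoechst 33258, and scored for chromatin condensation by fluorescence microscopy.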

U-937 [13] = test: Induction of cell cycle arrest in human U937 cells assessed as accumulation at S phase at 10 uM after 48 hrs by propidium iodide staining based flow cytometry (reference value: 18.9 +/- 0.2%); type: functional
HL-60 [14] = test: Induction of apoptosis in human HL60 cells assessed as pro-caspase-3 cleavage by Western blotting method; type: functional, cell-based; procedure, shortened: as §2
U-937 [15] = test: Induction of cell cycle arrest in human U937 cells assessed as accumulation at G2/M phase at 1 uM after 48 hrs by propidium iodide staining based flow cytometry (reference value: 19.1 +/- 1.1%); type: functional
U-937 [16] = test: Increase in DR5 expression in human U937 cells at 10 30 uM after 24 hrs by immunoblotting method; type: functional, cell-based; procedure, shortened: as §3
HL-60 [17] = test: Induction of apoptosis in human HL60 cells assessed as pro-caspase-7 cleavage by Western blotting method; type: functional, cell-based; procedure, shortened: as §2
U-937 [18] = test: Cytotoxicity against human U937 cells at 30 uM incubated for 24 hrs followed of 0.5 ug/mL TRAIL exposure for 24 hrs by MTT assay; type: functional, cell-based
Procedure, shortened: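 U937 cells, MTT viability read-out. One arm received TRAIL at 0.5 µg/mL together with compound at 30 µM for 48 h. The other arm had compound for 24 h, then TRAIL for 24 h. Three independent experiments, each in triplicate.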

HL-60 [19] = test: Increase in TRAIL expression in human HL60 cells at 10 30 uM after 24 hrs by immunoblotting method; type: functional, cell-based; procedure, shortened: as §3
HL-60 [20] = test: Induction of cell cycle arrest in human HL60 cells assessed as accumulation at G1 phase at 1 uM after 24 hrs by propidium iodide staining based flow cytometry (reference value: 53 +/- 1.1%); type: functional
HL-60 [21] = test: Induction of cell cycle arrest in human HL60 cells assessed as accumulation at subG1 phase at 3 uM after 24 hrs by propidium iodide staining based flow cytometry (reference value: 3.4 +/- 0.3%); type: functional
HL-60 [22] = test: Induction of apoptosis in human HL60 cells assessed as pro-caspase-9 cleavage by Western blotting method; type: functional, cell-based; procedure, shortened: as §2
U-937 [23] = test: Induction of cell cycle arrest in human U937 cells assessed as accumulation at subG1 phase at 3 uM after 12 hrs by propidium iodide staining based flow cytometry (reference value: 4.6 +/- 0.9%); type: functional
U-937 [24] = test: Induction of cell cycle arrest in human U937 cells assessed as accumulation at subG1 phase at 1 uM after 48 hrs by propidium iodide staining based flow cytometry (reference value: 6.7 +/- 0.3%); type: functional
HL-60 [25] = test: Induction of cell cycle arrest in human HL60 cells assessed as accumulation at subG1 phase at 10 uM after 48 hrs by propidium iodide staining based flow cytometry (reference value: 3.7 +/- 0.1%); type: functional
MOLT-3 [26] = test: Induction of apoptosis in human MOLT3 cells assessed as increase in caspase 9 activity using LEHD-pNA substrate at 10 uM after 24 hrs; type: functional, cell-based
Procedure, shortened: (§4)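 Cells were given 10 µM for 24 h. Lysates were assayed for cleavage of DEVD-pNA (caspase-3/7), IETD-pNA (caspase-8) and LEHD-pNA (caspase-9). Results are expressed as fold over control, from three independent experiments in triplicate.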

MOLT-3 [27] = test: Induction of apoptosis in human MOLT3 cells assessed as increase in caspase 3/7 activity using DEVD-pNA substrate at 10 uM after 24 hrs; type: functional, cell-based; procedure, shortened: as §4
U-937 [28] = test: Induction of cell cycle arrest in human U937 cells assessed as accumulation at G2/M phase at 3 uM after 24 hrs by propidium iodide staining based flow cytometry (reference value: 22.8 +/- 1.6%); type: functional
[29] = Cytotoxicity against human HL60 cells after 72 hrs by MTT assay; type: functional, cell-based; details: HL-60, 72 h; procedure, shortened: as §1
U-937 [30] = test: Induction of cell cycle arrest in human U937 cells assessed as accumulation at G1 phase at 3 uM after 24 hrs by propidium iodide staining based flow cytometry (reference value: 49.8 +/- 1.5%); type: functional
U-937 [31] = test: Induction of cell cycle arrest in human U937 cells assessed as accumulation at G1 phase at 1 uM after 48 hrs by propidium iodide staining based flow cytometry (reference value: 51.9 +/- 0.9%); type: functional

In the case of `O=c1c(O)c(-c2ccc(Br)cc2)oc2ccccc12`, the Activity (HL-60 [1]) is reported as 17.6%, the Activity (HL-60 [2]) is reported as 18% and the Activity (HL-60 [3]) is reported as 57.6%. The Activity (U-937 [4]) was 25.2%, the Activity (U-937 [5]) was 46.6% and the Activity (U-937 [6]) was 41.4%. The Activity (U-937 [7]) was 25.1%, the IC50 (Raji) was 5.8 µM and the Activity (MOLT-3 [8]) was “Active”. For the same compound, the Activity (U-937 [9]) was 18.7%, the Activity (HL-60 [10]) was “Active” and the Activity (U-937 [11]) was 19.6%. For the same compound, the Activity (HL-60 [12]) was “Active”, the Activity (U-937 [13]) was 11.9% and the Activity (HL-60 [14]) was “Active”. For the same compound, the Activity (U-937 [15]) was 19.9%, the Activity (U-937 [16]) was “Active” and the Activity (HL-60 [17]) was “Active”. For the same compound, the Activity (U-937 [18]) was “Active”, the Activity (HL-60 [19]) was “Active” and the Activity (HL-60 [20]) was 49.5%. For the same compound, the Activity (HL-60 [21]) was 5.9%, the Activity (HL-60 [22]) was “Active” and the Activity (U-937 [23]) was 3.1%. The Activity (U-937 [24]) was 7%, the Activity (HL-60 [25]) was 56.7% and the Activity (MOLT-3 [26]) was “Active”. For the same compound, the Activity (MOLT-3 [27]) was “Active”, the Activity (U-937 [28]) was 21.7% and the IC50 [29] was 3.3 µM. The Activity (U-937 [30]) was 42.3% and the Activity (U-937 [31]) was 49%.

— ChEMBL document CHEMBL3352730, “Synthesis and effects on cell viability of flavonols and 3-methyl ether derivatives on human leukemia cells” (Eur J Med Chem, 2014)
